Ecoli WT expand: growth inhibitors of E. coli BW25113 wild type. OD600 absorbance. growth inhibition, % at 100 µM. 0.15% of 98,000 active;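 active = growth inhibition above about 50% at one test dose, limit read from the data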;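 also: growth measured after 20 h incubation at 37 °C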
PostGolgi yeast: growth inhibition of a yeast mutant, post-Golgi transport screen; post-Golgi transport phenotypic cell assay; inhibition, % at 10 µM; 0.9% of 98,000 active;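 also: yeast cells grown in 1536-well plates; yeast grown about 18 h at 30C before absorbance read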
PostGolgi ctrl: yeast control strain growth, post-Golgi counter-screen; 5% of 98,000 active; AID 738; inhibition, % at 10 µM; efflux-deficient yeast background strain, growth absorbance A615, 16 h
HePTP inh: blocks human HePTP tyrosine phosphatase | 0.64% of 110,000 active | inhibition, % at 20 µM | AID 521 | recombinant HePTP phosphatase activity, OD absorbance; in the data active = inhibition above about 50%
Target sequence (P35236 whole entry, looked up): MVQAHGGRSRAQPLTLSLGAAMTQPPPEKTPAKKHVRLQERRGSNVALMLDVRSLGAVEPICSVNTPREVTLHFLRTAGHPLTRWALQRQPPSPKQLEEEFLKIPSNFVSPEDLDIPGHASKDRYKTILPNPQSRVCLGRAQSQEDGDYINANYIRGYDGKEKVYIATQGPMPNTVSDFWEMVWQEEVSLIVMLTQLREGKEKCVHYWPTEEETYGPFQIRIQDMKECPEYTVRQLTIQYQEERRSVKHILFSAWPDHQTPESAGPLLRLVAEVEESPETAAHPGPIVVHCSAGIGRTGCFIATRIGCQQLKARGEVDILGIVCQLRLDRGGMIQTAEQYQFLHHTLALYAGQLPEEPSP
Ecoli tolC: E. coli tolC mutant growth inhibition | E. coli BW25113 tolC mutant growth, OD615 | growth inhibition, % at 10 µM (by protocol) | 2.2% of 65,000 active | AID 573;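 active = growth inhibition at or above a cutoff equal to the mean over every tested compound plus 3 SD, cut at about 60% in these data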;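 also: growth measured after 20 h incubation at 37 °C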
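System: E. coli ΔtolC::kan strain BW25113; Buffer or medium: LB broth supplemented with 50 µg/mL kanamycin; Compound: 10 µM final, single dose; Incubation: bacterial growth with compound for 20 h at 37 °C; Signal: A615 absorbance measurement; Evaluation: growth inhibition in percent.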
PLAP activator: human PLAP activation | P05187 | purified PLAP enzyme, luminescent substrate read-out; hits give high values | activation fold at 20 µM | 1.2% of 96,000 active; in the data active = activation fold above about 2
Hits are given with their value; i = inactive; nt = not tested or not shown. Shown are actives, neighbours in structure and some others; about 5.5% of the full set was active somewhere. Rule as the data show it, unless noted: active = inhibition above about 30%; inactive = the rest.

SMILES | Ecoli WT expand | PostGolgi yeast | PostGolgi ctrl | HePTP inh | Ecoli tolC | PLAP activator
COC(=O)C1C(O)=C(C=Nc2ccccc2C)C(=O)CC1(C)C (stereo unspecified) | nt | nt | nt | i | nt | nt
CCOC(=O)c1cnc(SC)nc1Sc1cc(Cl)ccc1Cl | i | 33 | i | nt | nt | i
COc1cc2c3c(c1)C1(C(=O)N3C(C)(C)C=C2C)C(C#N)=C(N)Oc2cc(O)ccc21 (stereo unspecified) | i | i | i | i | 65 | i
Clc1cnc(N/N=C/c2cccs2)c(Cl)c1 | i | i | i | nt | nt | i
C/C(=C\C(=O)c1ccc(Cl)cc1)Nc1cc(Cl)cc(Cl)c1 | nt | nt | nt | i | nt | nt
Oc1ccc2c(c1)oc1cc(O)ccc12 | i | i | i | i | 100 | i
CC1CCN(c2nc3ccc(C(=O)N4CCN(Cc5ccc6c(c5)OCO6)CC4)cc3s2)CC1 | i | i | 41 | nt | nt | i
CCCCNC(=O)Nc1nnc(-c2ccccc2)o1 | i | i | i | nt | nt | 2.1
CC1CC(C)(C)N2C(=O)C3(Nc4ccccc4S3)c3cccc1c32 (stereo unspecified) | i | i | 45 | nt | nt | i
C=CCc1ccccc1OCC(O)CN1CCN(c2ccccc2OC)CC1 (stereo unspecified) | i | i | i | i | i | i
Cc1noc(NS(=O)(=O)c2ccc(NC(=O)COc3ccc(Cl)cc3Cl)cc2)c1C | i | i | i | i | 63.2 | i
O=c1nc(N2CCCCC2)nc(Nc2ccccc2)[nH]1 | i | i | i | nt | nt | 2.3
C=CCc1c(C)nc(C)nc1N/N=C/c1ccc(F)cc1 | i | i | i | nt | nt | i
Cc1cc(C)cc(NC(=O)COc2ccc(C(C)C)cc2)c1 | nt | nt | nt | i | nt | nt
O=C(CC(CC(=O)c1nc2ccccc2s1)c1ccccn1)c1nc2ccccc2s1 | nt | nt | nt | i | nt | nt
Cc1ccc(C(=O)N2CCN(c3ccc(F)cc3)CC2)cc1[N+](=O)[O-] | nt | nt | nt | i | nt | nt
CCN(C(=O)CSc1nc(-c2ccccc2)c(-c2ccccc2)[nH]1)C1CCS(=O)(=O)C1 (stereo unspecified) | i | i | i | nt | nt | i
CCOc1ccccc1Cn1c(=O)oc2ccc(C)cc21 | nt | nt | nt | nt | i | nt
O=C(Cn1c(NCCO)nc2ccccc21)NCCc1ccccc1 | i | i | 37.9 | i | i | i
O=C(CN1C(=O)/C(=C/c2ccccc2)SC1=S)Nc1cccc(C(=O)O)c1 | nt | nt | nt | 51.7 | nt | nt
Cc1n[nH]c(C)c1C(=O)CC1(O)C(=O)N(CCc2ccccc2)c2ccc(Br)cc21 (stereo unspecified) | i | i | i | nt | nt | i
O=C(CCN1CCCC1)NCC1COc2ccccc2O1 (stereo unspecified) | nt | nt | nt | i | nt | nt
CCC1CCc2c(c3ccccc3[nH]c2=O)O1 (stereo unspecified) | i | i | 30.5 | nt | nt | i
CSc1nnc2c(n1)OC(c1ccc(-c3ccc([N+](=O)[O-])cc3)o1)Nc1ccccc1-2 (stereo unspecified) | nt | nt | nt | i | nt | nt
N#Cc1cc2c(nc1SCc1ccccc1)CCCCC2 | i | i | 30.9 | nt | nt | i
SMILES | Ecoli WT expand | PostGolgi yeast | PostGolgi ctrl | HePTP inh | Ecoli tolC | PLAP activator
CC(O)c1nc2ccccc2n1C/C=C/c1ccccc1 (stereo unspecified) | i | i | i | i | i | i
O=C(Nc1ccccc1C(F)(F)F)c1ccc(-c2cccc(Cl)c2)o1 | nt | nt | nt | i | nt | nt
COCCn1c(=O)[nH]c2cc(C(=O)NCC3CCCO3)ccc2c1=O (stereo unspecified) | i | i | i | i | i | i
CCC(C)Oc1nc2ccccc2nc1NS(=O)(=O)c1ccccc1 (stereo unspecified) | i | i | 31.3 | i | nt | i
Cc1ccccc1NC1=C/C(=N\S(=O)(=O)c2cccs2)c2ccccc2C1=O | i | 107.5 | 101.3 | nt | nt | i
CCC1=NN2C(=N)/C(=C/c3ccc(OCc4ccc(Br)cc4)c(OC)c3)C(=O)N=C2S1 | nt | nt | nt | 101 | nt | nt
O=c1oc2cc(Oc3c([N+](=O)[O-])cc(C(F)(F)F)cc3[N+](=O)[O-])ccc2c2c1CCCC2 | i | 106.1 | 85.3 | nt | nt | i
CCOC(=O)c1ccc(Nc2cc(C)nc3ncnn23)cc1 | i | i | i | i | i | 2
O=C(O)c1cc(-c2ccccc2)on1 | i | i | i | nt | nt | i
COc1ccc(N2C(=O)/C(=C\c3cccc(OC)c3O)SC2=S)cc1 | nt | nt | nt | i | nt | nt
COC(=O)c1ccccc1NC(=O)N1c2ccccc2CC1C (stereo unspecified) | i | i | 47.5 | i | 95.0 | i
N#Cc1cccc(NC(=O)Nc2cccs2)c1 | 73 | i | i | i | i | i
CCCCOC(=O)c1c(NC(=O)C2C3CCC(C3)C2C(=O)O)sc2c1CCCC2 (stereo unspecified) | nt | nt | nt | i | nt | nt
c1ccc(-n2c(SCc3cccc4ccccc34)nnc2-c2ccco2)cc1 | nt | nt | nt | i | nt | nt
Fc1ccc(NCc2nnc(SCc3nnc(-c4ccccc4)o3)n2Cc2ccccc2)cc1 | i | 46.2 | i | i | i | i
CCN1CCN(c2nc3c(c(=O)n(C)c(=O)n3C)n2Cc2cccc3ccccc23)CC1 | i | i | i | i | i | i
COc1ccc(-c2cc(C(=O)Nc3ccccc3C(F)(F)F)c3ccccc3n2)cc1 | nt | nt | nt | i | nt | nt
O=C1c2ccccc2C(=O)N1CCCCSc1nc2ccccc2o1 | i | i | 30 | nt | nt | i
COc1ccc2nc(NC(=O)C3CCN(S(=O)(=O)c4cccs4)CC3)sc2c1 | i | i | 37 | nt | nt | i
COC(=O)c1cc(-c2cccs2)nc2ccc(Br)cc12 | nt | nt | nt | i | nt | nt
COc1cc(C=C2C(=O)NC(=O)NC2=O)ccc1OCc1cccc(F)c1 | nt | nt | nt | i | nt | nt
CCn1cc(C(=O)O)c(=O)c2cc(OC)ccc21 | i | i | i | i | 97 | i
Cc1c(C(=O)OC2CCCC2C)[nH]c2c1C(=O)CCC2 (stereo unspecified) | i | i | i | i | 84 | i
CCCC(=O)Nc1cc(-c2nnc(OC)c3ccccc23)ccc1N1CCCCC1 | i | i | 42.8 | nt | nt | i
O=C(/C=C/c1cccc(NC(=O)c2ccc([N+](=O)[O-])cc2)c1)c1ccccc1 | nt | nt | nt | i | nt | nt
SMILES | Ecoli WT expand | PostGolgi yeast | PostGolgi ctrl | HePTP inh | Ecoli tolC | PLAP activator
COc1ccc(C(c2c[nH]c3ccccc23)c2c[nH]c3ccccc23)cc1O | i | i | 54 | nt | nt | i
O=C(N=Nc1c(O)[nH]c2ccc([N+](=O)[O-])cc12)c1ccc2c(c1)OCO2 | nt | nt | nt | 102 | nt | nt
O=C(O)c1nn2c(c1Br)NC(c1ccccc1)CC2C(F)(F)F (stereo unspecified) | i | i | 32.3 | i | i | i
O=C(NCc1ccccc1)c1n[nH]nc1-c1ccccc1O | nt | nt | nt | i | i | 2.9
CON1C(=O)C(=O)N(OC)C(C)(C)C1C (stereo unspecified) | i | i | 31 | i | nt | i
O=C(NCC1CCCO1)c1ccc2c(=O)n(CC3CCCO3)c(=S)[nH]c2c1 (stereo unspecified) | i | i | i | nt | nt | i
Cc1cc(=O)oc2c1ccc1oc(/C(=N\O)c3ccc(Cl)cc3)c(C)c12 | nt | nt | nt | i | nt | nt
O=C(c1ccc2c(c1)N(Cc1ccccc1)CCS2)N1CCCCC1 | i | i | 43.3 | nt | nt | i
O=c1c2cc(-c3ccccc3)sc2ncn1-n1cccc1 | i | i | i | nt | nt | i
COc1ccc(Cl)cc1C(=O)NCc1cccnc1 | nt | nt | nt | i | nt | nt
Cc1ccc(NC(=O)C2CCN(S(=O)(=O)c3c(C)n[nH]c3C)CC2)nc1 | i | i | 35 | i | i | i
Cc1nnc(NCc2n[nH]c(=O)c3ccccc23)c2ccccc12 | i | i | i | i | i | i
O=Cc1ccccc1OCc1c(F)cccc1Cl | nt | nt | nt | i | nt | nt
O=S(=O)(c1ccc(-c2nc3ccccc3s2)cc1)N1CCCC1 | i | i | i | nt | nt | i
CCc1cc(C(=O)NNC(=S)NCC2CCCO2)cs1 (stereo unspecified) | i | i | 30 | nt | nt | 2.2
